# Measurements of several laboratories.
# Lines come from different studies, so protocols differ.
# Target: NT-3 growth factor receptor (NTRK3, Homo sapiens, UniProt Q16288)
Compound,read-out,method,concentration,remaining binding [%]
O=C(c1ccc(Nc2nccc(-c3cc4ccccc4s3)n2)cc1)N1CCC(N2CCCC2)CC1,binding,competition with immobilised ligand,1 µM,71
CN1CCN(c2cnc3c(C4CCN(C(=O)c5ccc(OC(F)(F)F)cc5N)CC4)ncnc3c2)CC1,cell-free assay,competition with immobilised ligand,1 µM,100
O=C(c1ccc(Nc2ncc(Cl)c(-c3ccc(Cl)s3)n2)cc1)N1CCC(N2CCCC2)CC1,binding,competition with immobilised ligand,1 µM,24
O=C(NCc1ncc(C(F)(F)F)cc1Cl)c1ccc2c(c1)C1(CCS(=O)(=O)CC1)[C@@H](C1CC1)N2S(=O)(=O)c1ccc(F)cc1,cell-free assay,competition with immobilised ligand,1 µM,71
CN(C)c1nccc(-c2cnc3ncccn23)n1,binding,,1 µM,78
O=C(Nc1c[nH]nc1C(=O)NC1CCNCC1)c1cc(F)cc(F)c1,binding,competition with immobilised ligand,1 µM,100
Nc1ncc2c(n1)-c1c([nH]c3ccc(C#CC4CC4)cc13)CCCC2,binding,competition with immobilised ligand,1 µM,99
CO[C@@H](C)c1c(Nc2ccc([C@H](N(C)C(=O)C3CCS(=O)(=O)CC3)C(F)(F)F)cc2)cnc2cc(Cl)nn12,cell-free assay,competition with immobilised ligand,1 µM,100
COc1cnc(Nc2cccc(S(N)(=O)=O)c2)nc1N1CCN(c2ccccc2)CC1,binding,competition with immobilised ligand,1 µM,61
CC1CCCN1c1nccc(-c2cnn3ncccc23)n1 (stereo not shown),binding,,1 µM,100
CNC(=O)Nc1ccc2c(c1)CC[C@@]21OC(=O)N(CC(=O)N(Cc2ccc(F)cc2)[C@@H](C)C(F)(F)F)C1=O,cell-free assay,competition with immobilised ligand,1 µM,84
Cc1cnc(Nc2ccc(C(=O)N3CCC(N4CCCC4)CC3)cc2)nc1-c1cc2ccccc2s1,binding,competition with immobilised ligand,1 µM,16
N[C@H]1CCN(c2nccc(-c3cnn4ncccc34)n2)C1,binding,,1 µM,85
FC(F)(F)Oc1cccc(-c2cnc3ccc(-c4ccncc4)nn23)c1,cell-free assay,competition with immobilised ligand,5 µM,20
CN(C)c1nccc(-c2cnn3ncccc23)n1,binding,,1 µM,72
C[C@H](NC(=O)c1cnc2n1[C@](C)(Cc1ccc(C#N)cc1)C(=O)N2c1cc(Cl)c(F)c(Cl)c1)C(=O)NC1(c2ccccn2)CC1,cell-free assay,competition with immobilised ligand,1 µM,100
c1cnn2ncc(-c3ccnc(N4CCC45COC5)n3)c2c1,binding,,1 µM,73
CCN1CCN(Cc2ccc(C(=O)Nc3ccc(C)c(Oc4ccc5c(c4)CC(=O)N5)c3)cc2C(F)(F)F)CC1,binding,competition with immobilised ligand,1 µM,68
Cc1cnn2ncc(-c3ccnc(N(C)C)n3)c2c1,binding,,1 µM,73
O=C(N1CCS(=O)(=O)CC1)N1C[C@H](c2ccc(OC(F)(F)F)cc2)C[C@H](c2nc(C3CC3)no2)C1,cell-free assay,competition with immobilised ligand,1 µM,100
C[C@H]1CCN(c2nccc(-c3cnn4ncccc34)n2)C1,binding,,1 µM,63
CCC(=O)N[C@H]1CC[C@@H](C(=O)N(C)c2ccc(-c3nc4ccccc4o3)cc2)C1,cell-free assay,competition with immobilised ligand,1 µM,32
